Experimental data: ChEMBL document CHEMBL1138784, “Rational design, synthesis, and biological evaluation of bis(pyrimido[5,6,1-de]acridines) and bis(pyrazolo[3,4,5-kl]acridine-5-carboxamides) as new anticancer agents” (J Med Chem, 2004)

How the values were obtained:
NCI-H460 [1] = assay: Percent growth of lung NCI-H460 cell line was determined at 10e-5 M concentration after 48 hr of exposing; type: functional, Homo sapiens
Summary of the method: (§1)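 NCI sulforhodamine B screen. Cells seeded by growth rate, 24 h drug-free, then 48 h exposure to 10^-8, 10^-6 or 10^-5 M. Protein-stain optical density expressed as percent growth relative to untreated control (100%); negative values indicate cell kill.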

MCF7 [2] = assay: Percent growth of breast MCF-7 cell line was determined at 10e-8 M concentration after 48 hr of exposing; type: functional, Homo sapiens
MKN-45 = assay: Cytotoxicity against human MKN45 cancer cell line was determined after 1 hr; type: functional, cell-based; conditions: MKN-45, 1 h
Summary of the method: (§2)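 MTT colorimetric assay. Cells seeded by growth characteristics and preincubated 24 h, then exposed to drug for 1 h or 144 h at 37 °C, 5% CO2. H460M, MKN45 and PC-3 were grown in RPMI 1640 with 10% FCS. HCT116 was grown in D-MEM with 10% FBS and 2 mM glutamine.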

NCI-H460 [3] = assay: Percent growth of lung NCI-H460 cell line was determined at 10e-8 M concentration after 48 hr of exposing; type: functional, Homo sapiens; summary of the method: as §1
[4] = Cytotoxicity against human PC3 cancer cell line was determined after 144 hr; type: cell-based; conditions: Cancer cell lines; summary of the method: as §2
LoVo [5] = assay: Cytotoxicity against doxorubicin resistant LoVo cell line was determined against 144 hrs; type: functional, cell-based; conditions: Homo sapiens
Summary of the method: (§3)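 MTT assay on doxorubicin-sensitive LoVo and resistant LoVo/Dx cells, 24 h preincubation, then 1 h or 144 h drug exposure at 37 °C, 5% CO2. IC50 in nM. Resistance index is IC50 on LoVo/Dx divided by IC50 on LoVo.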

DU-145 [6] = assay: Percent growth of prostate DU-145 cell line was determined at 10e-6 M concentration after 48 hr of exposing; type: functional, Homo sapiens
[7] = Percent growth of melanoma LOX IMV1 cell line was determined at 10e-6 M concentration after 48 hr of exposing; type: functional, Homo sapiens; summary of the method: as §1
DU-145 [8] = assay: Percent growth of prostate DU-145 cell line was determined at 10e-5 M concentration after 48 hr of exposing; type: functional, Homo sapiens
SNB-19 [9] = assay: Percent growth of CNS SNB-19 cell line was determined at 10e-5 M concentration after 48 hr of exposing; type: functional, Homo sapiens; summary of the method: as §1
786-0 [10] = assay: Percent growth of renal 786-O cell line was determined at 10e-6 M concentration after 48 h of exposing; type: functional, Homo sapiens; summary of the method: as §1
MOLT-4 [11] = assay: Percent growth of leukemia MOLT-4 cell line was determined at 10e-6 M concentration after 48 h of exposing; type: functional, Homo sapiens; summary of the method: as §1
786-0 [12] = assay: Percent growth of renal 786-O cell line was determined at 10e-8 M concentration after 48 h of exposing; type: functional, Homo sapiens; summary of the method: as §1
[13] = Percent growth of melanoma LOX IMV1 cell line was determined at 10e-5 M concentration after 48 hr of exposing; type: functional, Homo sapiens; summary of the method: as §1
OVCAR-4 [14] = assay: Percent growth of ovarian OVCAR-4 cell line was determined at 10e-6 M concentration after 48 hr of exposing; type: functional, Homo sapiens; summary of the method: as §1
MOLT-4 [15] = assay: Percent growth of leukemia MOLT-4 cell line was determined at 10e-8 M concentration after 48 hr of exposing; type: functional, Homo sapiens; summary of the method: as §1
OVCAR-4 [16] = assay: Percent growth of ovarian OVCAR-4 cell line was determined at 10e-5 M concentration after 48 hr of exposing; type: functional, Homo sapiens; summary of the method: as §1
[17] = Percent growth of melanoma LOX IMV1 cell line was determined at 10e-8 M concentration after 48 hr of exposing; type: functional, Homo sapiens; summary of the method: as §1
SNB-19 [18] = assay: Percent growth of CNS SNB-19 cell line was determined at 10e-8 M concentration after 48 hr of exposing; type: functional, Homo sapiens; summary of the method: as §1
DU-145 [19] = assay: Percent growth of prostate DU-145 cell line was determined at 10e-8 M concentration after 48 h of exposing; type: functional, Homo sapiens
[20] = Cytotoxicity is determined as the concentration required to inhibit the growth of human colon adenocarcinoma (HT-29) cell line
786-0 [21] = assay: Percent growth of renal 786-O cell line was determined at 10e-5 M concentration after 48 hr of exposing; type: functional, Homo sapiens; summary of the method: as §1
MCF7 [22] = assay: Percent growth of breast MCF-7 cell line was determined at 10e-6 M concentration after 48 h of exposing; type: functional, Homo sapiens
PC-3 = assay: Cytotoxicity against human PC3 cancer cell line was determined after 1 hr; type: functional, cell-based; conditions: PC-3, 1 h; summary of the method: as §2
SW-620 [23] = assay: Percent growth of colon SW-620 cell line was determined at 10e-6 M concentration after 48 hr of exposing; type: functional, Homo sapiens; summary of the method: as §1
LoVo [24] = assay: Cytotoxicity against doxorubicin resistant LoVo cell line was determined against 1 hour; type: functional, cell-based; conditions: Homo sapiens; summary of the method: as §3
SNB-19 [25] = assay: Percent growth of CNS SNB-19 cell line was determined at 10e-6 M concentration after 48 hr of exposing; type: functional, Homo sapiens; summary of the method: as §1
LoVo [26] = assay: Ratio of IC50 against sensitive LoVo cell line and that of doxorubicin resistance LoVo cell line was determined after 1 hr exposure; type: functional, Homo sapiens
[27] = Cytotoxicity against human LoVo cancer cell line was determined after 144 hr; type: cell-based; summary of the method: as §3
SW-620 [28] = assay: Percent growth of colon SW-620 cell line was determined at 10e-8 M concentration after 48 hr of exposing; type: functional, Homo sapiens; summary of the method: as §1
SW-620 [29] = assay: Percent growth of colon SW-620 cell line was determined at 10e-5 M concentration after 48 hr of exposing; type: functional, Homo sapiens; summary of the method: as §1
MOLT-4 [30] = assay: Percent growth of leukemia MOLT-4 cell line was determined at 10e-5 M concentration after 48 hr of exposing; type: functional, Homo sapiens; summary of the method: as §1
LoVo [31] = assay: Cytotoxicity against human LoVo cancer cell line was determined after 1 hr; type: functional, cell-based; summary of the method: as §3
OVCAR-4 [32] = assay: Percent growth of ovarian OVCAR-4 cell line was determined at 10e-8 M concentration after 48 hr of exposing; type: functional, Homo sapiens; summary of the method: as §1
NCI-H460 [33] = assay: Percent growth of lung NCI-H460 cell line was determined at 10e-6 M concentration after 48 hr of exposing; type: functional, Homo sapiens; summary of the method: as §1
Nucleic Acid = assay: Binding site preference is determined as the ratio of Poly (dA-dT)2 to Poly (dG-dC)2; type: nucleic-acid assay
Summary of the method: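 Ethidium displacement fluorometry at pH 7.0 (10 mM Na2HPO4, 10 mM NaH2PO4, 1 mM EDTA) with 1.26 μM ethidium bromide and 1 μM [poly(dA-dT)]2 or [poly(dG-dC)]2, 20 °C. Ex 546 nm, em 595 nm, drug added serially from a DMSO stock. Preference taken from the [AT]/[GC] ratio of C50 values, counted significant only below 0.7 or above 1.3.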

[34] = Cytotoxicity against human HCT116 cancer cell line was determined after 144 hr; type: cell-based; conditions: HCT-116, 144 h; summary of the method: as §2
MCF7 [35] = assay: Percent growth of breast MCF-7 cell line was determined at 10e-5 M concentration after 48 hr of exposing; type: functional, Homo sapiens
HCT-116 = assay: Cytotoxicity against human HCT116 cancer cell line was determined after 1 hr; type: functional, cell-based; conditions: HCT-116, 1 h; summary of the method: as §2

Work on `CN(C)CCn1c(=O)c2ccc(NCCCN(C)CCCNc3ccc4c(=O)n(CCN(C)C)c(=O)n5c6ccccc6c(=O)c3c45)c3c(=O)c4ccccc4n(c1=O)c23` yielded a Growth (NCI-H460 [1]) of -95%, a Growth (MCF7 [2]) of 31% and an IC50 (MKN-45) of 0.01 nM. The Growth (NCI-H460 [3]) was 13%, the IC50 [4] was 1.6 nM and the IC50 (LoVo [5]) was 3.1 nM. The Growth (DU-145 [6]) was -13%, the Growth [7] was -43% and the Growth (DU-145 [8]) was -98%. For the same molecule, the Growth (SNB-19 [9]) was -53%, the Growth (786-0 [10]) was 4% and the Growth (MOLT-4 [11]) was -26%. It also gave a Growth (786-0 [12]) of 34%, a Growth [13] of -82% and a Growth (OVCAR-4 [14]) of -53%. The Growth (MOLT-4 [15]) was 9%, the Growth (OVCAR-4 [16]) was -77% and the Growth [17] was 25%. It also gave a Growth (SNB-19 [18]) of 32%, a Growth (DU-145 [19]) of 37% and an IC50 [20] of under 0.1 nM. For the same molecule, the Growth (786-0 [21]) was -100%, the Growth (MCF7 [22]) was 0% and the IC50 (PC-3) was 4.1 nM. The Growth (SW-620 [23]) was -25%, the IC50 (LoVo [24]) was 11 nM and the Growth (SNB-19 [25]) was 7%. For the same molecule, the Resistance index (LoVo [26]) was 2.1, the IC50 [27] was 0.31 nM and the Growth (SW-620 [28]) was 26%. It also gave a Growth (SW-620 [29]) of -89%, a Growth (MOLT-4 [30]) of -71% and an IC50 (LoVo [31]) of 5.2 nM. For the same molecule, the Growth (OVCAR-4 [32]) was 15%, the Growth (NCI-H460 [33]) was -22% and the Binding site preference (Nucleic Acid) was 25. The IC50 [34] was 0.1 nM, the Growth (MCF7 [35]) was -96% and the IC50 (HCT-116) was 0.72 nM.

In the case of `COc1cccc2c1C(=O)c1c(O)c3c(c(O)c1C2=O)C[C@@](O)(C(=O)CO)C[C@@H]3O[C@H]1C[C@H](N)[C@H](O)[C@H](C)O1` [DOXORUBICIN], the IC50 (LoVo [5]) is reported as 2300 nM, the IC50 (LoVo [24]) is reported as 9100 nM and the Resistance index (LoVo [26]) is reported as 11. For the same molecule, the IC50 (LoVo [31]) was 810 nM.
